pIC50: −log10 of the molar value. Active and inactive are the calls of the source. No cut-off for these calls is given here.
Assays:
HCT-116 [1] = assay: Cytotoxicity against human HCT116 cells assessed as change in cell viability at 10 uM after 48 hrs by MTT assay; format: functional, cell-based
Summary of the method: (§1)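 Cells grown in DMEM with 10% FBS, 37 °C, 5% CO2; 1 × 10^4 cells per well plated and left 24 h, then exposed to a range of compound concentrations or vehicle (1% EtOH) for 48 h. Viability read by MTT.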

MDA-MB-231 [2] = assay: Cytotoxicity against human MDA-MB-231 cells assessed as change in cell viability at 10 uM after 48 hrs by MTT assay; format: functional, cell-based; summary of the method: as §1
Histone deacetylase 1 = Histone deacetylase 1 (Homo sapiens, UniProt Q13547); assay: Inhibition of recombinant full length C-terminal His/FLAG-tagged human HDAC1 expressed in baculovirus infected Sf9 insect cells using BPS HDAC substrate 3 at 10 uM after 30 mins by fluorescence assay relative to control
Summary of the method: (§2)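 Run by a contract lab. Compound incubated with HDAC enzyme, substrate, bovine serum albumin and HDAC buffer in duplicate for 30 min at 37 °C. Quenched with HDAC developer, 15 min at room temperature, fluorescence read at ex 360/em 460 nm. Activity taken as (F−Fb)/(Ft−Fb) against blank and solvent control wells; IC50 from curve fitting.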

Histone deacetylase 2 = Histone deacetylase 2 (Homo sapiens, UniProt Q92769); assay: Inhibition of full length C-terminal FLAG-tagged human HDAC2 expressed in baculovirus infected Sf9 insect cells using BPS HDAC substrate 3 at 10 uM after 30 mins by fluorescence assay relative to control; summary of the method: as §2
[3] = target: Histone deacetylase 3/Nuclear receptor corepressor 2 (HDAC3/NCoR2) (Homo sapiens) (UniProt O15379+Q9Y618); assay: Inhibition of full length human C-terminal His-tagged HDAC3/N-terminal GST-tagged NCOR2 (395 to 489 residues) expressed in baculovirus infected Sf9 insect cells using BPS HDAC substrate 3 at 10 uM after 30 mins by fluorescence assay relative to control; summary of the method: as §2
[4] = target: Histone deacetylase 5 (Homo sapiens) (UniProt Q9UQL6); assay: Inhibition of full length N-terminal GST-tagged human HDAC5 expressed in baculovirus infected Sf9 insect cells using BPS HDAC class 2a substrate at 10 uM after 30 mins by fluorescence assay relative to control; summary of the method: as §2
[5] = target: T1, Protein deacetylase HDAC6 (Homo sapiens) (UniProt Q9UBN7); assay: Inhibition of full length N-terminal GST-tagged human HDAC6 expressed in baculovirus infected Sf9 insect cells using HDAC substrate 3 after at 10 uM 30 mins by fluorescence assay relative to control; summary of the method: as §2
T1 sequence (whole entry): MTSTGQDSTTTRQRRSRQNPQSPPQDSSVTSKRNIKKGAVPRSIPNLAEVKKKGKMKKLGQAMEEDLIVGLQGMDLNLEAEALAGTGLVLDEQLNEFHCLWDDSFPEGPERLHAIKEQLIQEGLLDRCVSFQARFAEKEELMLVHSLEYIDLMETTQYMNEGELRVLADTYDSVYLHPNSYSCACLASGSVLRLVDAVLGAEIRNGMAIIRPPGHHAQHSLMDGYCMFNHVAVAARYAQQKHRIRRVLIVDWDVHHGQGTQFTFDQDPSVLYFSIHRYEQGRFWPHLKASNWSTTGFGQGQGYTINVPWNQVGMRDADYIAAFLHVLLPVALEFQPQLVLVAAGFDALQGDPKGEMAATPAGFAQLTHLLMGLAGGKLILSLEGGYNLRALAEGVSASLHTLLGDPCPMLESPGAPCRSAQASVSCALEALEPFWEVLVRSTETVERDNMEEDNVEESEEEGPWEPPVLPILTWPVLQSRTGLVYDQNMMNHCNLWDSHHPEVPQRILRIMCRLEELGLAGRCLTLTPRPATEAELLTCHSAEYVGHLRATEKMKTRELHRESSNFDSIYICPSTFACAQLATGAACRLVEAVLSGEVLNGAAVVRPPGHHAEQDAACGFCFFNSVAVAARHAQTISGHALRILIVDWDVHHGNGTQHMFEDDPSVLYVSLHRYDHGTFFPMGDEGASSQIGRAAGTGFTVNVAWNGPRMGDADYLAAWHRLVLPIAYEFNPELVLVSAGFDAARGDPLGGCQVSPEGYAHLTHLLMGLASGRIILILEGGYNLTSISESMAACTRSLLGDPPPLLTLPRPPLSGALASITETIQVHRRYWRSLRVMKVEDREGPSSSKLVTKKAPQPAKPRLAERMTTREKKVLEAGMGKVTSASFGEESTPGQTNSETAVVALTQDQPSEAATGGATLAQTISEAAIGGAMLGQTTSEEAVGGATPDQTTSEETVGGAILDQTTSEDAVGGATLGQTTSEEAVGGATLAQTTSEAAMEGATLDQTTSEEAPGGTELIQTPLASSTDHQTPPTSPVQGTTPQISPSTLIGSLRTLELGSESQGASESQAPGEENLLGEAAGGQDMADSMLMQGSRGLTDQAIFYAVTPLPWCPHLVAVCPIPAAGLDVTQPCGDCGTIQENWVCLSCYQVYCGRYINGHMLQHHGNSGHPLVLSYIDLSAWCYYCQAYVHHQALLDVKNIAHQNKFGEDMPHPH

[6] = target: T2, Histone deacetylase 8 (Homo sapiens) (UniProt Q9BY41); assay: Inhibition of full length C-terminal His-tagged human HDAC8 expressed in baculovirus infected Sf9 insect cells using BPS HDAC class 2a substrate at 10 uM after 30 mins by fluorescence assay relative to control; summary of the method: as §2
T2 sequence (whole entry): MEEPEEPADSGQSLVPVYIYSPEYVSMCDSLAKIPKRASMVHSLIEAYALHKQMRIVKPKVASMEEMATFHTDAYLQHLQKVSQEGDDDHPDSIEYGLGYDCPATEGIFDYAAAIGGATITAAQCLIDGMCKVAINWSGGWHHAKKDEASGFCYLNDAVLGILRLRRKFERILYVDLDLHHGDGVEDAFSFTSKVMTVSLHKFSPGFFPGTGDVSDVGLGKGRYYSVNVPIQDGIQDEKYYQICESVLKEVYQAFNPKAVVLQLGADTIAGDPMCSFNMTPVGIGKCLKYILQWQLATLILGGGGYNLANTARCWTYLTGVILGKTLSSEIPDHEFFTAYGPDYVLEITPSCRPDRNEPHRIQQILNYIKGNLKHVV

[7] = target: T3, Polyamine deacetylase HDAC10 (Homo sapiens) (UniProt Q969S8); assay: Inhibition of N-terminal GST-tagged/C-terminal His-tagged human HDAC10 (1 to 481 residues) expressed in baculovirus infected Sf9 insect cells using BPS HDAC substrate 3 at 10 uM after 30 mins by fluorescence assay relative to control; summary of the method: as §2
T3 sequence (whole entry): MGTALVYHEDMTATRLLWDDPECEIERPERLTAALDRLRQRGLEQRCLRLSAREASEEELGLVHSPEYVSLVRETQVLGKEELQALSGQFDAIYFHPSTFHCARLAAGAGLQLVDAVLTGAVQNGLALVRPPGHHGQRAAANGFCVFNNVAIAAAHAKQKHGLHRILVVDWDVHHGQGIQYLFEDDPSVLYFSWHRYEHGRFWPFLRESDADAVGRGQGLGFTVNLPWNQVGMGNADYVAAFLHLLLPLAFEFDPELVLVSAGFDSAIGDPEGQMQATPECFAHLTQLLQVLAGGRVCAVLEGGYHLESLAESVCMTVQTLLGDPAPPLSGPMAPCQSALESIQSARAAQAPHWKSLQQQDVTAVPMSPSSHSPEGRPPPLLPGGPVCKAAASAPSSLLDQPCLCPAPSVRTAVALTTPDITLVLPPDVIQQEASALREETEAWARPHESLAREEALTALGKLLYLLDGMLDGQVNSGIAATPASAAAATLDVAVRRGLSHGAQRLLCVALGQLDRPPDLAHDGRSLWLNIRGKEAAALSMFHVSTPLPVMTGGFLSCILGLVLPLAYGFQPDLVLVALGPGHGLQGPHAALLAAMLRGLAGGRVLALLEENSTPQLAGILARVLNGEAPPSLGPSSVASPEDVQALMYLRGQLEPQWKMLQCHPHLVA

[8] = target: Histone deacetylase 5 (Homo sapiens) (UniProt Q9UQL6); assay: Inhibition of full length N-terminal GST-tagged human HDAC5 expressed in baculovirus infected Sf9 insect cells using BPS HDAC class 2a substrate at 1 uM after 30 mins by fluorescence assay relative to control
Summary of the method: (§3)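 Run by a contract lab. Compound incubated with HDAC enzyme, HDAC substrate, BSA and HDAC buffer, in duplicate, at 37 °C for 30 min. Quenched with HDAC developer, then 15 min at room temperature. Fluorescence read at ex 360/em 460 nm. Percent activity = (F−Fb)/(Ft−Fb), using blank and solvent-control wells. IC50 from curve fitting.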

[9] = target: T4, Polyamine deacetylase HDAC10 (Homo sapiens, UniProt Q969S8); assay: Inhibition of N-terminal GST-tagged/C-terminal His-tagged human HDAC10 (1 to 481 residues) expressed in baculovirus infected Sf9 insect cells using BPS HDAC substrate 3 after 30 mins by fluorescence assay; summary of the method: as §3
T4 sequence (Q969S8 whole entry): T3 sequence (whole entry)

[10] = target: Histone deacetylase 3/Nuclear receptor corepressor 2 (HDAC3/NCoR2) (Homo sapiens, UniProt O15379); assay: Inhibition of full length human C-terminal His-tagged HDAC3/N-terminal GST-tagged NCOR2 (395 to 489 residues) expressed in baculovirus infected Sf9 insect cells using BPS HDAC substrate 3 after 30 mins by fluorescence assay
Summary of the method: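 Run by a contract lab. Compound incubated with HDAC enzyme, substrate, bovine serum albumin and HDAC buffer in duplicate for 30 min at 37 °C. Activity taken as (F−Fb)/(Ft−Fb) against blank and solvent control wells; IC50 from curve fitting.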

HCT-116 [11] = assay: Cytotoxicity against human HCT116 cells assessed as reduction in cell viability after 48 hrs by MTT assay; format: functional, cell-based; details: HCT-116, 48 h; summary of the method: as §1
MDA-MB-231 [12] = assay: Cytotoxicity against human MDA-MB-231 cells assessed as reduction in cell viability after 48 hrs by MTT assay; format: functional, cell-based; details: MDA-MB-231, 48 h; summary of the method: as §1
Homo sapiens [13] = species on record: Homo sapiens; assay: Inhibition of class 1 HDAC in human HCT116 cells assessed as hyperacetylation of histone H3 (Lys9/14) measured at 8 hrs post treatment by immunoblot analysis; format: cell-based
Summary of the method: (§4)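 Cells in DMEM/10% FBS; 4 × 10^5 cells seeded in 60-mm dishes overnight, then treated for 8 h with 0–10 μM (final) compound or vehicle (1% EtOH). Whole-cell lysates loaded at equal protein (BCA), run on SDS-PAGE, blotted to PVDF and probed with anti-acetyl histone H3 (Lys9/14); β-actin also probed. Chemiluminescent detection.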

Homo sapiens [14] = species on record: Homo sapiens; assay: Inhibition of class 1 HDAC in human MDA-MB-231 cells assessed as hyperacetylation of histone H3 (Lys9/14) measured at 8 hrs post treatment by immunoblot analysis; format: cell-based; summary of the method: as §4

Sequence of Histone deacetylase 5 (Homo sapiens) (Q9UQL6 whole entry): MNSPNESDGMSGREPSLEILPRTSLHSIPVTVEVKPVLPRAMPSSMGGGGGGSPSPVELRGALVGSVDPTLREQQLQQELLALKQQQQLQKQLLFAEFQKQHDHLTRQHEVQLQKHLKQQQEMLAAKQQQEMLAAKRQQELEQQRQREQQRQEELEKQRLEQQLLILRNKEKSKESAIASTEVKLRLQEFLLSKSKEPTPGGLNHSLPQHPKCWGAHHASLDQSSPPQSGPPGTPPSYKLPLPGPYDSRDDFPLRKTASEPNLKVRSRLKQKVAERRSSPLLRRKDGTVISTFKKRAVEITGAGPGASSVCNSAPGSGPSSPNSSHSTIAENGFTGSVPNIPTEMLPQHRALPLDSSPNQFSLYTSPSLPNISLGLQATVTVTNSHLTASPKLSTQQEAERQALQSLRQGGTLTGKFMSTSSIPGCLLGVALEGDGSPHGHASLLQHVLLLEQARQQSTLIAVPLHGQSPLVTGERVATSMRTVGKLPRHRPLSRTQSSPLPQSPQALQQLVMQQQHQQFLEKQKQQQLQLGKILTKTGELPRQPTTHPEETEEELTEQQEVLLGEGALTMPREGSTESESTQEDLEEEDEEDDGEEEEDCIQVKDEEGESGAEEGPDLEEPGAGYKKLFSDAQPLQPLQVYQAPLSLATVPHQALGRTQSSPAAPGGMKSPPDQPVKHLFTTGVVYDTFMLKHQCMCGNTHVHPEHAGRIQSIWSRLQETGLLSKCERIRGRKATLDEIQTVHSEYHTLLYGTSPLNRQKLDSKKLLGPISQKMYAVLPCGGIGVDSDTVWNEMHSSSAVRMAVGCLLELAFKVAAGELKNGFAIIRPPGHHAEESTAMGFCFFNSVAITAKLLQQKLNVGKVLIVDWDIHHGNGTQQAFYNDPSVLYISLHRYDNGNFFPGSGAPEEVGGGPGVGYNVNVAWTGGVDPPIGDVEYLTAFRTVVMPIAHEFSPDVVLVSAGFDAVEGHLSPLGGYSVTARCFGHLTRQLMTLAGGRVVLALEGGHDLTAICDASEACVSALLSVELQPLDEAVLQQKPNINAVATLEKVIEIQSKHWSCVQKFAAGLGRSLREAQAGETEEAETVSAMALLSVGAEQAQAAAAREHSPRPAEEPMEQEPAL
Sequence of Histone deacetylase 1 (Q13547 whole entry): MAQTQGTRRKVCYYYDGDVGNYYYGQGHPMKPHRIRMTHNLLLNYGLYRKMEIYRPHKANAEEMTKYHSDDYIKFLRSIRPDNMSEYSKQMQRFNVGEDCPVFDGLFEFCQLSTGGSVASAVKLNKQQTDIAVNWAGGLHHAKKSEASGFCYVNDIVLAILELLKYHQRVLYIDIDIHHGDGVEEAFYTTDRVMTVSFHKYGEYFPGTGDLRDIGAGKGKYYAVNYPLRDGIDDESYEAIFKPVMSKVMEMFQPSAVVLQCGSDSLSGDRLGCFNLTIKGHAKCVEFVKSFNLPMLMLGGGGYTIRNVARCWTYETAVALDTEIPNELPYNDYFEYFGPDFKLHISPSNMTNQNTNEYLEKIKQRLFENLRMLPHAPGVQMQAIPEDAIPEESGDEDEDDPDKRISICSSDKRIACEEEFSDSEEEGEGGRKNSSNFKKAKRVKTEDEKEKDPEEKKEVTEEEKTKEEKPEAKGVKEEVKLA
Sequence of Histone deacetylase 2 (Q92769 whole entry, the tested form may be a part): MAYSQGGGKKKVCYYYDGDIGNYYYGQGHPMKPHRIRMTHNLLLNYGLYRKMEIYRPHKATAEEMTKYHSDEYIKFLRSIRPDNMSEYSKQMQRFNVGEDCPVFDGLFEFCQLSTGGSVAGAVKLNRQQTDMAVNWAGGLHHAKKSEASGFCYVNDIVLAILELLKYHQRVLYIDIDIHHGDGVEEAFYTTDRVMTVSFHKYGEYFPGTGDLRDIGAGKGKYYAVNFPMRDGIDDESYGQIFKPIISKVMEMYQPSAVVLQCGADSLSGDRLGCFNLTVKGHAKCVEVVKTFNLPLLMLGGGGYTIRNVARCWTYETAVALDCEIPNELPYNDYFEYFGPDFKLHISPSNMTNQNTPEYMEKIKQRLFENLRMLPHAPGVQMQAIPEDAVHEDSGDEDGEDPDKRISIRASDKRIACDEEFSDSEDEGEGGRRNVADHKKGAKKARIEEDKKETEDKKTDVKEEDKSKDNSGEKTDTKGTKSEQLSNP
Sequence of Histone deacetylase 3/Nuclear receptor corepressor 2 (HDAC3/NCoR2) (O15379 whole entry, the tested form may be a part): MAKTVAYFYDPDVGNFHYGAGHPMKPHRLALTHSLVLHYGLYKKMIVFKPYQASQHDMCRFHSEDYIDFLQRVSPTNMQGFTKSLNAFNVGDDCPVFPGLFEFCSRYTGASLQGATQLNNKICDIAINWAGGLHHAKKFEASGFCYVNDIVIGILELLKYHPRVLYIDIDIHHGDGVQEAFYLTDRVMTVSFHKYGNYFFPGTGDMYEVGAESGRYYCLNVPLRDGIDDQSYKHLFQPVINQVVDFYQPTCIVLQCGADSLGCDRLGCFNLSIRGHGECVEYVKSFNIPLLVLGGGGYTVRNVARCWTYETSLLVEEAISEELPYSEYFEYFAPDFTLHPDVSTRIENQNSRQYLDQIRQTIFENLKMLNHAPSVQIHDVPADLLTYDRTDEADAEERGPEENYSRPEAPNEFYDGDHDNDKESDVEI
Sequence of Histone deacetylase 3/Nuclear receptor corepressor 2 (HDAC3/NCoR2) (Q9Y618 whole entry, further chain, the tested form may be a part): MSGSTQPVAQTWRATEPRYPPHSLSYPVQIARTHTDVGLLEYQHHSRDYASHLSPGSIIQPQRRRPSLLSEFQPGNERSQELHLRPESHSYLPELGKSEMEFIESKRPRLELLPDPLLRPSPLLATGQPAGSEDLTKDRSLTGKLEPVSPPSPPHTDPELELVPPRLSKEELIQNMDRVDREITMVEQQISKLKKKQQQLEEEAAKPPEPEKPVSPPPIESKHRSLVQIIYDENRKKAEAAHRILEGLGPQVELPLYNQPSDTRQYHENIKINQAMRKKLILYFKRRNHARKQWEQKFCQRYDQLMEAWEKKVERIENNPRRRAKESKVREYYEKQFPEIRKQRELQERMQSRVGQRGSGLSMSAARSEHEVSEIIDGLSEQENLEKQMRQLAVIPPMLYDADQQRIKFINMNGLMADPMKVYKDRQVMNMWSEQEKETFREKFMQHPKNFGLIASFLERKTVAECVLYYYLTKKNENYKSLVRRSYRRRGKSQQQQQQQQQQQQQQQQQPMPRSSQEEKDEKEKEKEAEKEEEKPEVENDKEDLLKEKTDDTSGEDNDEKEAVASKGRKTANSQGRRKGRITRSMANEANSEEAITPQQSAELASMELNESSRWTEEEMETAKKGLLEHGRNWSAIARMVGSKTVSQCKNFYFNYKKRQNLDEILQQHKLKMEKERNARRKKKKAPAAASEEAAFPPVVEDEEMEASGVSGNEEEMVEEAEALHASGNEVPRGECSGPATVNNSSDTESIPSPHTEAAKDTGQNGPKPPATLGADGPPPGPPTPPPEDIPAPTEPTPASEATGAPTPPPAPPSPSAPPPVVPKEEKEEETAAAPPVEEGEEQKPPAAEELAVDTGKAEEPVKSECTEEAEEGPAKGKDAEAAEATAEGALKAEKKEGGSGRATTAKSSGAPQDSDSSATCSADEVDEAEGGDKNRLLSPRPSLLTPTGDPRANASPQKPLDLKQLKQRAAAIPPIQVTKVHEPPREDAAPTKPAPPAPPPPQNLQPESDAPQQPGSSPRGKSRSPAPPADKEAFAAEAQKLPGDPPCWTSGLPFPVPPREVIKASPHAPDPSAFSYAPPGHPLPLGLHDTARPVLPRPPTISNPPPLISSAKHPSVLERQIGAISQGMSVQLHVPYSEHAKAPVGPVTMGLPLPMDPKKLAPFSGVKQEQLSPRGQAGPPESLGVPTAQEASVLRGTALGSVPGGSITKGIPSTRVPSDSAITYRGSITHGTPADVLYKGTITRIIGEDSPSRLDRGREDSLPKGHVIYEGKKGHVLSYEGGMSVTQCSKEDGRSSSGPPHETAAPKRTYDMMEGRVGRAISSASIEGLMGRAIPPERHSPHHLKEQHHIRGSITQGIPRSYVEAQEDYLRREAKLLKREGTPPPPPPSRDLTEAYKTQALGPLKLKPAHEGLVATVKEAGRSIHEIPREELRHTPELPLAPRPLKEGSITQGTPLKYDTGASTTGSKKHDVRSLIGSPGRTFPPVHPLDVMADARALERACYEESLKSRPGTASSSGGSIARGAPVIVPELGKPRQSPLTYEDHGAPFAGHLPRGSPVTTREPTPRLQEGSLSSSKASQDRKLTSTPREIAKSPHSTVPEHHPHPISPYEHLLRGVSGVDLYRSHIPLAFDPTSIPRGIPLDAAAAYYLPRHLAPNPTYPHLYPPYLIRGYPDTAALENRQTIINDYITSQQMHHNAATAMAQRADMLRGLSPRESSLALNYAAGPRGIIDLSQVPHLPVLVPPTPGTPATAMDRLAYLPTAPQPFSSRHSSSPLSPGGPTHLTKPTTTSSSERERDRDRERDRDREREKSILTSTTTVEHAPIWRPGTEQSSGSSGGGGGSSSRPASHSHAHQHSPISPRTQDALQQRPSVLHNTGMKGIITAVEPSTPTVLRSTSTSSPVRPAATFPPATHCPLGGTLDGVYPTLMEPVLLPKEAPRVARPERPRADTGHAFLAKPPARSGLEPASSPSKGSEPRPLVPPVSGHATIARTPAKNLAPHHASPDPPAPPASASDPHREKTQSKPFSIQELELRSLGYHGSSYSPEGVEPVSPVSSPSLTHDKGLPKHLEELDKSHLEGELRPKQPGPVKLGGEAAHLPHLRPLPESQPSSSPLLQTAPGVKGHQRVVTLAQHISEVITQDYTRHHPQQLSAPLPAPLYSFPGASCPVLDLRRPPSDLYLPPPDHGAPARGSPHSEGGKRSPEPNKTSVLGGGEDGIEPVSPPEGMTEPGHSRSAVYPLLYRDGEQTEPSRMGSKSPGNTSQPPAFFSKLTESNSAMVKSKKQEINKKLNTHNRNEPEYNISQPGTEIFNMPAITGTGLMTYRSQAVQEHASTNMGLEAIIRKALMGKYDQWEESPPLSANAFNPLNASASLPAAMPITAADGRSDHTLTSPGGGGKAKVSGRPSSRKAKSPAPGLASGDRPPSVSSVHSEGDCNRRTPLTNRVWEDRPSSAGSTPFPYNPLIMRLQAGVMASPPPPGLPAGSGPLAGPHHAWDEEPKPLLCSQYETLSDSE

SMILES | inhibition (Histone deacetylase 1) [%] | inhibition (Histone deacetylase 2) [%] | inhibition [3] [%] | inhibition [4] [%] | inhibition [5] [%] | inhibition [6] [%] | inhibition [7] [%] | pIC50 [10] | Activity (HCT-116 [1]) | Activity (MDA-MB-231 [2]) | inhibition [8] [%] | pIC50 [9] | pIC50 (HCT-116 [11]) | pIC50 (MDA-MB-231 [12]) | inhibition (Homo sapiens [13]) | inhibition (Homo sapiens [14])
CC(=O)CC(=O)NC/C=C/[C@@H]1CC(=O)NCc2nc(cs2)C2=N[C@@](C)(CS2)C(=O)N[C@@H](C(C)C)C(=O)O1 | < 15 | < 15 | < 15 | < 15 | 22 | < 15 | < 15 | – | inactive | inactive | – | – | – | – | – | –
CC(C)[C@@H]1NC(=O)[C@]2(C)CSC(=N2)c2csc(n2)CNC(=O)C[C@@H](/C=C/CCS)OC1=O | – | – | – | – | – | – | – | – | – | – | < 15 | 9.30 | – | – | – | –
CCCCCCCC(=O)SCC/C=C/[C@@H]1CC(=O)NCc2nc(cs2)C2=N[C@@](C)(CS2)C(=O)N[C@@H](C(C)C)C(=O)O1 [LARGAZOLE] | – | – | – | – | – | – | – | – | – | – | – | – | 7.70 | 8.80 | Dose-dependent effect | Dose-dependent effect

Further lines, with some results ahead:

inhibition (Histone deacetylase 1) [%] | inhibition (Histone deacetylase 2) [%] | inhibition [3] [%] | inhibition [4] [%] | inhibition [5] [%] | inhibition [6] [%] | inhibition [7] [%] | pIC50 [10] | SMILES | Activity (HCT-116 [1]) | Activity (MDA-MB-231 [2]) | inhibition [8] [%] | pIC50 [9] | pIC50 (HCT-116 [11]) | pIC50 (MDA-MB-231 [12]) | inhibition (Homo sapiens [13]) | inhibition (Homo sapiens [14])
< 15 | < 15 | < 15 | < 15 | < 15 | 24 | < 15 | – | CCC/C=C/[C@@H]1CC(=O)NCc2nc(cs2)C2=N[C@@](C)(CS2)C(=O)N[C@@H](C(C)C)C(=O)O1 | inactive | inactive | – | – | – | – | – | –
< 15 | < 15 | < 15 | < 15 | < 15 | < 15 | < 15 | – | CC(C)[C@@H]1NC(=O)[C@]2(C)CSC(=N2)c2csc(n2)CNC(=O)C[C@@H](/C=C/CCN)OC1=O | inactive | inactive | – | – | – | – | – | –
< 15 | < 15 | < 15 | < 15 | 17 | 20 | 19 | – | CC(C)[C@@H]1NC(=O)[C@]2(C)CSC(=N2)c2csc(n2)CNC(=O)C[C@@H](/C=C/CCC(=O)O)OC1=O | inactive | inactive | – | – | – | – | – | –
30 | 24 | – | < 15 | < 15 | < 15 | 49 | 5.10 | CCC(=O)CC/C=C/[C@@H]1CC(=O)NCc2nc(cs2)C2=N[C@@](C)(CS2)C(=O)N[C@@H](C(C)C)C(=O)O1 | inactive | inactive | – | – | – | – | – | –
